Test results taken from ChEMBL document CHEMBL1955807, “Enaminones 12. An explanation of anticonvulsant activity and toxicity per Linus Pauling's clathrate hypothesis” (Eur J Med Chem, 2012).
Active and inactive are the calls of the source. No cut-off for these calls is given here.

What was measured:
[1] = system: Mus musculus; assay: Anticonvulsant activity in CF1 mouse assessed as protection against subcutaneous pentylenetetrazole-induced seizure at 300 mg/kg, ip after 30 mins; format: functional, organism-based; parameters: dose 300 mg/kg
In short: (§1)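 Phase I screen in mice: compounds suspended in 30% poly(ethylene glycol) 400 and given ip at three dose levels (30, 100 and 300 mg/kg). Anticonvulsant protection (MES, scPTZ) and neurologic toxicity by rotorod (inability to grasp) recorded 30 min and 4 h after dosing. Results were reported as animals affected over animals tested. Class 1 means activity at ≤100 mg/kg; class 3 means no activity at 300 mg/kg.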

[2] = system: Mus musculus; assay: Anticonvulsant activity in CF1 mouse assessed as protection against maximal electroshock-induced seizure up to 300 mg/kg, ip after 30 mins to 4 hrs; format: functional, organism-based; parameters: dose 300 mg/kg; in short: as §1
[3] = Neurotoxicity in rat; format: toxicity, organism-based; conditions: in vivo
In short: (§2)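 Phase VIB in male Sprague-Dawley rats dosed ip. The median effective dose (MES ED50) and median neurotoxic dose (TD50) were determined with confidence limits. Protective index was calculated as TD50/ED50.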

[4] = species: Rattus norvegicus; assay: Protective index, ratio of TD50 for rat to ED50 for rat; in short: as §2
[5] = species: Rattus norvegicus; assay: Anticonvulsant activity in rat assessed as protection against maximal electroshock-induced seizure; format: functional; in short: as §2
[6] = system: Mus musculus; assay: Neurotoxicity in CF1 mouse at 300 mg/kg, ip after 30 mins by rotarod test; format: toxicity, organism-based; parameters: dose 300 mg/kg, route intraperitoneal; conditions: in vivo, 0.5 h; in short: as §1
[7] = system: Mus musculus; assay: Neurotoxicity in CF1 mouse assessed as muscle spasms at 100 mg/kg, ip by rotarod test; format: toxicity, organism-based, Muscle tissue; parameters: dose 100 mg/kg, route intraperitoneal; conditions: in vivo; in short: as §1
[8] = system: Mus musculus; assay: Neurotoxicity in CF1 mouse at 100 mg/kg, ip by rotarod test; format: toxicity, organism-based; parameters: dose 100 mg/kg, route intraperitoneal; conditions: in vivo; in short: as §1
[9] = Neurotoxicity in ip dosed Sprague-Dawley rat by rotarod test; format: toxicity, organism-based; conditions: in vivo; in short: as §2
[10] = species: Rattus norvegicus; assay: Protective index, ratio of TD50 for Sprague-Dawley rat by rotarod test to ED50 for Sprague-Dawley rat by MES test
[11] = system: Rattus norvegicus; assay: Anticonvulsant activity in ip dosed Sprague-Dawley rat assessed as protection against maximal electroshock-induced seizure; format: functional; in short: as §2
[12] = system: Mus musculus; assay: Anticonvulsant activity in CF1 mouse assessed as protection against maximal electroshock-induced seizure at 100 mg/kg, ip after 15 mins; format: functional, organism-based; parameters: dose 100 mg/kg
[13] = system: Mus musculus; assay: Neurotoxicity in CF1 mouse at 100 mg/kg, ip after 30 mins by rotarod test; format: toxicity, organism-based; parameters: dose 100 mg/kg, route intraperitoneal; conditions: in vivo, 0.5 h; in short: as §1
[14] = system: Mus musculus; assay: Neurotoxicity in CF1 mouse assessed as muscle spasms at 300 mg/kg, ip by rotarod test; format: toxicity, organism-based, Muscle tissue; parameters: dose 300 mg/kg, route intraperitoneal; conditions: in vivo; in short: as §1
[15] = system: Mus musculus; assay: Anticonvulsant activity in CF1 mouse assessed as protection against maximal electroshock-induced seizure at 300 mg/kg, ip after 30 mins to 4 hrs; format: functional, organism-based; parameters: dose 300 mg/kg; in short: as §1
[16] = system: Mus musculus; assay: Anticonvulsant activity in CF1 mouse assessed as protection against maximal electroshock-induced seizure at 100 mg/kg, ip after 30 mins; format: functional, organism-based; parameters: dose 100 mg/kg; in short: as §1
[17] = system: Mus musculus; assay: Neurotoxicity in CF1 mouse at 300 mg/kg, ip after 30 mins to 4 hrs by rotarod test; format: toxicity, organism-based; parameters: dose 300 mg/kg, route intraperitoneal; conditions: in vivo; in short: as §1
[18] = system: Mus musculus; assay: Neurotoxicity in CF1 mouse at 300 mg/kg, ip after 4 hrs by rotarod test; format: toxicity, organism-based; parameters: dose 300 mg/kg, route intraperitoneal; conditions: in vivo; in short: as §1
[19] = system: Mus musculus; assay: Toxicity in CF1 mouse assessed as mortality at 30 mg/kg, ip after 30 mins; format: organism-based; parameters: dose 30 mg/kg, route intraperitoneal; conditions: in vivo, 0.5 h
[20] = system: Mus musculus; assay: Neurotoxicity in CF1 mouse assessed as myoclonic jerks at 100 mg/kg, ip after 4 hrs by rotarod test; format: toxicity, organism-based; parameters: dose 100 mg/kg, route intraperitoneal; conditions: in vivo; in short: as §1
[21] = system: Mus musculus; assay: Neurotoxicity in CF1 mouse assessed as muscle spasms at 100 to 300 mg/kg, ip after 30 mins by rotarod test; format: toxicity, organism-based, Muscle tissue; parameters: dose 100-300 mg/kg, route intraperitoneal; conditions: in vivo, 0.5 h; in short: as §1
[22] = system: Mus musculus; assay: Toxicity in CF1 mouse assessed as mortality at 30 mg/kg, ip after 4 hrs; format: organism-based; parameters: dose 30 mg/kg, route intraperitoneal; conditions: in vivo
[23] = system: Rattus norvegicus; assay: Anticonvulsant activity in Sprague-Dawley rat assessed as protection against maximal electroshock-induced seizure at 30 mg/kg, ip after 1 hr
[24] = system: Rattus norvegicus; assay: Anticonvulsant activity in Sprague-Dawley rat assessed as protection against subcutaneous pentylenetetrazole-induced seizure at 30 mg/kg, ip after 4 hrs; format: functional, organism-based; parameters: dose 30 mg/kg
[25] = system: Mus musculus; assay: Neurotoxicity in CF1 mouse up to 300 mg/kg, ip after 30 mins to 4 hrs by rotarod test; format: toxicity, organism-based; parameters: dose 300 mg/kg, route intraperitoneal; conditions: in vivo; in short: as §1

For `Cc1cc(C(=O)NC2=CC(=O)CC(C)(C)C2)no1`, the Activity [1] was “inactive” and the Activity [2] was “inactive”.

`Cc1cc(NC(=O)c2c(C)cccc2C)no1` [SORETOLIDE] showed a TD50 [3] greater than 500 mg/kg, a PI [4] greater than 54.3 and an ED50 [5] of 9.2 mg/kg.

For `NC1=CC(=O)CCC1`, the Activity [1] was “inactive”, the Activity [6] was “Toxic” and the Activity [7] was “Toxic”. The Activity [2] was “inactive” and the Activity [8] was “Toxic”.

In the case of `Cc1cc(NC2=CC(=O)CC(C)C2)no1` (stereo unspecified), the TD50 [9] is reported as greater than 120 mg/kg, the PI [10] is reported as 1.8 and the Activity [1] is reported as “Active”. The ED50 [11] was 66 mg/kg, the Activity [12] was “Active” and the Activity [13] was “Toxic”.

In the case of `CC1CC(=O)C=C(N)C1` (stereo unspecified), the Activity [14] is reported as “Toxic”, the Activity [1] is reported as “inactive” and the Activity [6] is reported as “Toxic”. The Activity [7] was “Toxic” and the Activity [2] was “inactive”.

In the case of `Cc1cc(NC2=CC(=O)CC(C)(C)C2)no1`, the Activity [15] is reported as “Active”, the Activity [1] is reported as “inactive” and the Activity [16] is reported as “Active”. For the same compound, the Activity [17] was “Toxic” and the Activity [13] was “Toxic”.

Work on `Cc1cccc(C)c1NC(=O)c1conc1C` yielded a TD50 [3] greater than 500 mg/kg, a PI [4] greater than 56.2 and an ED50 [5] of 8.9 mg/kg.

In the case of `CCOC(=O)C1C(=O)C=C(Nc2cc(C)on2)CC1C` (stereo unspecified), the TD50 [3] is reported as greater than 500 mg/kg, the PI [4] is reported as greater than 7.3 and the ED50 [5] is reported as 68.9 mg/kg.

For `Cc1cc(NC2=CC(=O)C(C(=O)OC(C)(C)C)C(C)C2)no1` (stereo unspecified), the TD50 [3] was greater than 500 mg/kg, the PI [4] was greater than 17.8 and the ED50 [5] was 28.1 mg/kg.

With `Cc1oncc1CNC1=CC(=O)CC(C)C1` (stereo unspecified) the Activity [1] was “inactive” and the Activity [2] was “inactive”.

With `Cc1cc(C(=O)Nc2c(C)cccc2C)no1` the TD50 [3] was greater than 500 mg/kg, the PI [4] was greater than 90.9 and the ED50 [5] was 5.5 mg/kg.

In the case of `Cc1cc(C(=O)NC2=CC(=O)CC(C)C2)no1` (stereo unspecified), the Activity [18] is reported as “Toxic”, the Activity [1] is reported as “inactive” and the Activity [6] is reported as “Toxic”. For the same compound, the Activity [2] was “inactive”.

With `Cc1cc(NC2=CC(=O)C(C(=O)OC(C)(C)C)C(C(F)(F)F)C2)no1` (stereo unspecified) the Activity [1] was “inactive” and the Activity [2] was “inactive”.

In the case of `Cc1oncc1CNC1=CC(=O)CC(C)(C)C1`, the Activity [1] is reported as “inactive” and the Activity [2] is reported as “inactive”.

With `Cc1cc(C(=O)NC2=CC(=O)CCC2)no1` the Activity [1] was “inactive” and the Activity [2] was “inactive”.

For `CC1(C)CC(=O)C=C(N)C1`, the Activity [19] was “Toxic”, the Activity [1] was “inactive” and the Activity [20] was “Toxic”. The Activity [21] was “Toxic”, the Activity [2] was “inactive” and the Activity [22] was “Toxic”.

For `Cc1cc(NC2=CC(=O)CCC2)no1`, the Activity [23] was “Active”, the Activity [24] was “Active” and the Activity [1] was “Active”. The Activity [25] was “Non-toxic” and the Activity [2] was “inactive”.
